The target in one series is T1, glucocorticoid receptor (Rattus norvegicus, UniProt P06536).
T1 sequence (P06536 1-795): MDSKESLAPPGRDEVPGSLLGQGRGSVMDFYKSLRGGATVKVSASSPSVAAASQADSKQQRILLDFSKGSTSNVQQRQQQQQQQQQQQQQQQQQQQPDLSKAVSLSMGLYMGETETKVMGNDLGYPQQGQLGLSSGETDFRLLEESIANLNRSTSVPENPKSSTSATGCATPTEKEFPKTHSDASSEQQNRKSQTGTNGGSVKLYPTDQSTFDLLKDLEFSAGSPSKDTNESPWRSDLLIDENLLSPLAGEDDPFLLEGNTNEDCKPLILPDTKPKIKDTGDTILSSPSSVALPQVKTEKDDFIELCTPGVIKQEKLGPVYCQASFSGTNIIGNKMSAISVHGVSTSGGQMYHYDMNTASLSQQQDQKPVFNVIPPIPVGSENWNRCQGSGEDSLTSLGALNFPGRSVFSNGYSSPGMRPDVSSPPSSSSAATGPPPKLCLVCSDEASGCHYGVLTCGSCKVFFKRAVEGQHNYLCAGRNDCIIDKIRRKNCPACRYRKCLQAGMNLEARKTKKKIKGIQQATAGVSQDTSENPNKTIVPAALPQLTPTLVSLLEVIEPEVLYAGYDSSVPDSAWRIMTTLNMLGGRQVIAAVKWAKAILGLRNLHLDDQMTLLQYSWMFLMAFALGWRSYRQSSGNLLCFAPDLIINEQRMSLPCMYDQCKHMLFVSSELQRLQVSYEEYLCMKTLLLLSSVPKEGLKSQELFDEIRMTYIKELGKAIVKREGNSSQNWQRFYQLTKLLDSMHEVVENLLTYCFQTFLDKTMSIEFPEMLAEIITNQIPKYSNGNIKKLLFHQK
The experiment in a line: In vivo glucocorticoid receptor occupancy study. Particulars: iv, read-out: Observed receptor occupancy.

The nature of series [1]: Fraction unbound in plasma. The class given is in vitro ADME.
Another series can be described thus: logD7.4. Format: physicochemical. Particulars: pH 7.4.
The nature of series [2]: In vitro apparent permeability across CaCo2-monolayers. The class given is in vitro ADME. The settings on record: human, Caco-2.
Series [3] in a line: Estimation of solubility Cs by fitting PBPK model to total lung concentrations. The class given is in vivo. Particulars: rat, inhaled, 11.3 nmol/kg. The essentials: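 Fit of the whole-body PBPK model with lung disposition to total lung concentrations in rats after nose-only inhalation (lung deposited dose 11.3 nmol/kg). Fitting used nonlinear least squares (Levenberg–Marquardt). The starting value came from an exhaustive sum-of-squares search over a broad range, then 300 candidates within ±200 nM of the best solution. Particle dissolution followed the Nernst–Brunner equation; all other inputs were fixed.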

Series [4] in a line: PK study after i.v. administration in rats. Format: in vivo. The settings on record: rat, plasma, iv, 90 nmol/kg.
A short description of series [5]: Unbound lung volume of distribution. The class given is in vitro ADME.

In brackets after ≈: the same amount, converted by molar mass.

Regarding `CCC(=O)O[C@]1(C(=O)SCF)[C@H](C)C[C@H]2[C@@H]3C[C@H](F)C4=CC(=O)C=C[C@]4(C)[C@@]3(F)[C@@H](O)C[C@@]21C` [fluticasone propionate], on glucocorticoid receptor, the receptor occupancy at 0.02 µmol/kg was determined as 27 ± 9.7% and the receptor occupancy at 0.75 µmol/kg stood at 100 ± 3.5%. In series [1], this compound showed a fraction unbound of 0.016. In “logD7.4”, this compound registered a pH-dependent lipophilicity (logD) of 4.2. Besides, the Papp in series [2] was 46.9 ×10⁻⁶ cm/s. For the same compound, the solubility in series [3] is 4.53 µM (≈ 2.27 µg/mL). Moreover, the clearance in series [4] (CLP (plasma clearance)) was 182 mL/min/kg. In addition, the Vd in series [4] (Vdss (volume of distribution at steady state)) is 12.5 L/kg. The “Vu,lung (unbound lung volume of distribution)” value in series [5] is reported as 213.4 mL/g lung tissue.

A word on the fraction unbound: it is the share of the substance not bound to proteins or other matrix. The logD is lipophilicity at a set pH, counting ionised and neutral species. Higher therefore signals a more lipophilic compound. One may read the Papp as the rate of passage across a membrane or cell layer, normalised by area and donor concentration. In general, solubility refers to how much of the substance goes into solution per volume. A word on the clearance: it is the volume of plasma or blood freed of the substance per unit of time. A lower clearance goes with a low capacity for elimination. As a reminder, the Vd is the apparent volume that relates the amount in the body to the concentration in plasma or blood. Low readings indicate little distribution into tissue, high ones wide distribution into tissue.
